In brackets after ≈: the same amount, converted by molar mass. Where two headings read alike, the source gives them in different places.

Assay [1] has as its system P. aeruginosa (ATCC 47085). In words: Broth microdilution MIC. The format is cell-based. The settings on record: Pseudomonas aeruginosa, ATCC47085.
In assay [2] the target is T1, human mitochondrial PheRS (hmPheRS) (Homo sapiens, UniProt O95363).
T1 sequence (O95363 1-451): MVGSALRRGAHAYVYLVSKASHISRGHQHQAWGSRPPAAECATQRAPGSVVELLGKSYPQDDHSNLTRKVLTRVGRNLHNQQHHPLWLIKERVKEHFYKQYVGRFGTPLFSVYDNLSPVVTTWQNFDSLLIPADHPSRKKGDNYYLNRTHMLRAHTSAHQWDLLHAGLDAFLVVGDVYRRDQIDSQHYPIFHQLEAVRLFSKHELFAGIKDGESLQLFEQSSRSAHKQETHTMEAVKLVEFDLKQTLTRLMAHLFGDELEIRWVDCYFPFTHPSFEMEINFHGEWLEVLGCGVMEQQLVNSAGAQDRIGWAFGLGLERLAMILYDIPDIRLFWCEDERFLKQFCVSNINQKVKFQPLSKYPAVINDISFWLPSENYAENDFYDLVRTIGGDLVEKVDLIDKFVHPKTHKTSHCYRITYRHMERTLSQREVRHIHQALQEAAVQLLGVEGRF
Description: Human mitochondrial PheRS aminoacylation assay. The format is biochemical. The following applies: 132 μM compound; 0.2 μM hmPheRS; average of three assays.

In assay [3] the test system is P. aeruginosa PAO200 (efflux mutant). In words: Broth microdilution MIC. The settings on record: Pseudomonas aeruginosa. The format is cell-based. (In general: Broth dilution looks for growth in wells or tubes with falling amounts of substance.)
The test system of the next assay is E. faecalis (ATCC 29212). In words: Broth microdilution MIC. The format is cell-based. The settings on record: Enterococcus faecalis, ATCC29212.
Assay [4] deals with M. catarrhalis (ATCC 25238). Description: Broth microdilution MIC. The format is cell-based. The following applies: Moraxella catarrhalis, ATCC25238.
For assay [5], the system named is H. influenzae (ATCC 49766). Description: Broth microdilution MIC. The following applies: Haemophilus influenzae, ATCC49766. The format is cell-based.
Assay [6] deals with cytoplasmic protein synthesis in wheat germ extracts. Description: Wheat germ extract poly-Phe cytoplasmic protein synthesis assay. The format is biochemical. The following applies: poly-U mRNA, compound to 132 μM. Summed up: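 Cytoplasmic poly-Phe synthesis in wheat germ extract programmed with poly-U mRNA, yeast tRNAPhe and [3H]phenylalanine. Levels of mRNA, tRNA, label and Mg++ were optimized for poly-Phe synthesis. Cycloheximide served as reference protein-synthesis inhibitor.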

In a further assay the target is P. aeruginosa PheRS (Pseudomonas aeruginosa, UniProt Q9I0A3). Description: tRNA aminoacylation assay in SPA format, P. aeruginosa PheRS. The format is biochemical.
Sequence of P. aeruginosa PheRS (Q9I0A4 whole entry): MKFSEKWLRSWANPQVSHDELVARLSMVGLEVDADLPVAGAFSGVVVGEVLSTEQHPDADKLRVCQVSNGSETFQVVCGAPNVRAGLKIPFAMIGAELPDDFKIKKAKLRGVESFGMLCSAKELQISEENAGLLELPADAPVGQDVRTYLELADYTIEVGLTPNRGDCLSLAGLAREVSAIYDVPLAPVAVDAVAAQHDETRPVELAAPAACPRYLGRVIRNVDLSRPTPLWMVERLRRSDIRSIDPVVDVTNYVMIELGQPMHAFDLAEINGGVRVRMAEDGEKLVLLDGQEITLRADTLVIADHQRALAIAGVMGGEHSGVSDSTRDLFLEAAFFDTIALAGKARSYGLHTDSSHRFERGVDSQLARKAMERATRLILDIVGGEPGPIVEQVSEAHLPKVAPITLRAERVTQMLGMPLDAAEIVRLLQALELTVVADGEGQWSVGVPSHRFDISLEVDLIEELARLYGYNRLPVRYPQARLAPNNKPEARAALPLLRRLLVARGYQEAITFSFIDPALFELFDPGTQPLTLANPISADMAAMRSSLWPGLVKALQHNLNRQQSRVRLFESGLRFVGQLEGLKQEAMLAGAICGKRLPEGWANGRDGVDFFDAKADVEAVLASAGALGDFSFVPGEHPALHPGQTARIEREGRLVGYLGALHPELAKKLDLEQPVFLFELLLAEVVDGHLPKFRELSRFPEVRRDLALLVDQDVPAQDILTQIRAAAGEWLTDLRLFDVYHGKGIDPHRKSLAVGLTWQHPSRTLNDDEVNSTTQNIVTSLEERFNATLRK
Sequence of P. aeruginosa PheRS (Q9I0A3 whole entry): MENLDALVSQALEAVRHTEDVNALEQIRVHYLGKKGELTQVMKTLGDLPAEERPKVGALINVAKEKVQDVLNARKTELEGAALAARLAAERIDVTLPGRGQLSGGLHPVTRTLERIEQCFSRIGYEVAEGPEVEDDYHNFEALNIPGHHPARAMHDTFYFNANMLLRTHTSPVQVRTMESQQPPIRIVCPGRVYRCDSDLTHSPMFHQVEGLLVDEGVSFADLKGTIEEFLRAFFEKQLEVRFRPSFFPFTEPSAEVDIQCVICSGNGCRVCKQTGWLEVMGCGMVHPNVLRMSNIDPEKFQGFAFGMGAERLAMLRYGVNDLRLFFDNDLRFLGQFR
Assay [7] deals with S. pneumoniae (ATCC 49619). Description: Broth microdilution MIC. The format is cell-based. The following applies: Streptococcus pneumoniae, ATCC49619.
A further assay has as its system S. aureus (ATCC 29213). In words: Broth microdilution MIC. The format is cell-based. The following applies: Staphylococcus aureus, ATCC29213.
The next assay relates to E. coli (ATCC 25922). Description: Broth microdilution MIC. The format is cell-based. The following applies: Escherichia coli, ATCC25922.
The test system of assay [8] is P. aeruginosa (hypersensitive). Description: Broth microdilution MIC. The format is cell-based. The settings on record: Pseudomonas aeruginosa, ATCC35151.
A further assay relates to E. coli tolC. Description: Broth microdilution MIC. The format is cell-based. The following applies: Escherichia coli.
Another assay addresses S. pneumoniae PheRS (Streptococcus pneumoniae serotype 2, UniProt Q04LU1). Description: tRNA aminoacylation assay in SPA format, S. pneumoniae PheRS. The format is biochemical.
For assay [9], the system named is cytoplasmic protein synthesis in wheat germ extracts. The following applies: wheat germ extract; at 30 μM; cited from earlier work.
Setting [10] is: IC50s at five Phe concentrations 25 to 300 μM, ATP fixed at 2.5 mM.
The mark [11] stands for this setting: IC50s at six ATP concentrations 25 to 1000 μM, Phe fixed at 100 μM.

Sequence of S. pneumoniae PheRS (Q04LU1 whole entry): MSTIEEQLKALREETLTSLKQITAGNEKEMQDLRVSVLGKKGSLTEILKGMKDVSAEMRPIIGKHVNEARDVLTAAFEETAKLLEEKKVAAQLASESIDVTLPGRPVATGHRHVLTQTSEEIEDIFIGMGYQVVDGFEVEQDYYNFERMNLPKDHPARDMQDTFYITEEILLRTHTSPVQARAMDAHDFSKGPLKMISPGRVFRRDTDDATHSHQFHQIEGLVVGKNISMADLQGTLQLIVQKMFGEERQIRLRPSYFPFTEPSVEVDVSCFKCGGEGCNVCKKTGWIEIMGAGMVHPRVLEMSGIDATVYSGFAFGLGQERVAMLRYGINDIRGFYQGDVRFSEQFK

Broadly, the IC50 is the point on the concentration scale where inhibition reaches its midpoint. By Ki is commonly meant the dissociation constant of the complex between target and ligand, obtained from inhibition or displacement. In the case of `Cc1cc2c(C(C)C)c(O)c(O)c(C=O)c2c(O)c1-c1c(C)cc2c(C(C)C)c(O)c(O)c(C=O)c2c1O` [BPP_03B04, gossypol], the MIC in assay [1] worked out at 16 µg/mL (≈ 30.9 µM); in assay [3], 16 µg/mL (≈ 30.9 µM); in the assay on E. faecalis (ATCC 29212) it was 32 µg/mL (≈ 61.7 µM); in assay [4], 32 µg/mL (≈ 61.7 µM); in [5], 16 µg/mL (≈ 30.9 µM); in assay [7] it was 32 µg/mL (≈ 61.7 µM). Further, the MIC is 16 µg/mL (≈ 30.9 µM) with S. aureus (ATCC 29213), 128 µg/mL (≈ 247 µM) in the assay with E. coli (ATCC 25922), 16 µg/mL (≈ 30.9 µM) in assay [8] and 128 µg/mL (≈ 247 µM) against E. coli tolC. Besides, in assay [2], the “decrease of hmPheRS activity” value is “approximately 80%”. For the same compound, the “inhibition of protein synthesis” value in assay [6] is listed as “no inhibition”. Moreover, the values for the half-inhibitory concentration (IC50) at P. aeruginosa PheRS and on S. pneumoniae PheRS were 2300 nM and 4900 nM, respectively. Also, the inhibition constant (Ki) was 830 nM on P. aeruginosa PheRS and 980 nM on S. pneumoniae PheRS. For the same compound, the “mode of action relative to Phe” value at P. aeruginosa PheRS (setting [10]) and on S. pneumoniae PheRS (setting [10]) was “competitive” throughout. Moreover, the “mode of action relative to ATP” value at P. aeruginosa PheRS (setting [11]) and at S. pneumoniae PheRS (setting [11]) was “uncompetitive” each time.
As to `C[C@@H]1C[C@@H]([C@H](O)CC2CC(=O)NC(=O)C2)C(=O)[C@@H](C)C1` [cycloheximide], the “inhibition of protein synthesis” value in assay [9] is “inhibited”.

The values above are taken from paper PMC4439361 (Current drug discovery technologies, 2015).
